Measured values published in paper PMC2671235 (Biochemistry, 2009).
Entries after “also recorded” stand apart in the source; their conditions may differ. Like-named read-outs stand apart in the source and are kept apart here. Ends that are not written are not given here.

Tests used:
S100A10 [1] = target: T1, S100A10 (Homo sapiens, UniProt P60903); experiment: ITC of AnII binding to S100A10
How it was run: (§1)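 Isothermal titration calorimetry in 20 mM Tris, 0.2 mM EDTA, 1 mM TCEP, pH 7.5. S100A10 was run with 5 mM calcium or without calcium; Ca2+-S100A11 was run with or without 100 mM NaCl. Protein and peptide were co-dialysed at 4°C. Screens injected 2 μL of about 0.75 mM peptide into about 20–25 μM protein at 10 and 25°C, continuing to saturation when heat appeared. Integrated heats were fit to two sequential sites per dimer, over five temperatures. ΔCp was taken from the slope of ΔHcal against temperature.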

S100A11 [2] = target: T2, S100A11 (Homo sapiens, UniProt P31949); experiment: ITC of AnII binding to Ca2+-S100A11
T2 sequence (P31949 1-105): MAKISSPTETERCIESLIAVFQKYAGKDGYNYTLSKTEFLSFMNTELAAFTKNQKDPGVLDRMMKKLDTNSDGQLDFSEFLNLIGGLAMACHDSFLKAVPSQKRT
How it was run: as §1

[3] = Far-UV CD of free peptides; type: physicochemical; settings: TFE up to 60%, with or without calcium
How it was run: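 Peptides were run at […] in 20 mM Tris, 3 mM DTT, 0.2 mM EDTA, pH 7.5, without or with 5 mM calcium. TFE was added up to 60% final. Buffer-corrected ellipticity was converted to mean residue ellipticity. Fraction helicity was taken from [Θ]222 against temperature-dependent fully coiled and fully helical reference values.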

S100A11 [4] = target: T2, S100A11; experiment: Far-UV CD difference spectra, peptide with S100A11; type: binding; settings: for fractional helicity upon binding: far-UV CD difference spectra, 10 μM protein, 50 μM peptide, 5 mM calcium; for coil-to-helix transition upon binding: far-UV CD, Ca2+-S100A11
How it was run: (§2)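 Recombinant S100 protein expressed in E. coli BL21(DE3), purified by phenyl-Sepharose and Sephadex G-75; S100A10 eluted in 8 M urea and refolded by dialysis. Far-UV CD recorded 250–200 nm on 10 μM protein plus 50 μM peptide in binding buffer with 5 mM calcium. Difference spectrum: complex minus free peptide minus free protein, converted to mean residue ellipticity assuming saturated sites. Fraction helicity derived from [Θ]222 against temperature-dependent coil and helix reference values.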

S100A10 [5] = target: T1, S100A10; experiment: Far-UV CD difference spectra, AnII with S100A10; type: binding
How it was run: as §2

[6] = Analytical equilibrium ultracentrifugation; type: physicochemical; settings: 4°C, 35,000 rpm, 20 mM Tris, 1 mM TCEP, 0.2 mM EDTA, pH 7.5, absence or presence of 5 mM calcium; single species fit
How it was run: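 Peptides were N-terminally acetylated; AnII carried an added C-terminal Tyr. Concentrations came from ε280 of 5,500 (AnI) and 1,490 (AnII) M−1 cm−1. Radial distributions were fitted to a single-species equilibrium equation using partial specific volumes of 0.748 (AnI) and 0.745 (AnII) cm3/g.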

[7] = system: sixteen members of S100 protein family; experiment: Screen of peptides against S100 family; type: binding, human; settings: S100 proteins other than the partners found (S100A6, S100A10, S100A11)
S100A10 [8] = settings: literature; ref [15]; cited from earlier work
S100A11 [9] = settings: cited from earlier work
Ca2+-S100P = settings: ref [25], cited from earlier work
calmodulin [10] = settings: ref [27]; cited from earlier work
S100A11 [11] = target: T2, S100A11; experiment: Trp fluorescence titration of AnI with S100A11; type: binding
How it was run: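 Intrinsic Trp emission of 2 μM peptide, excited at 295 nm and read at 305–400 nm. Protein was added stepwise in 1.2 μM increments to 10 μM, a final 5:1 protein:peptide ratio. Emission intensity and maximum were followed. Kd came from fitting the intensity change against protein concentration to a model with two identical sites per dimer.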

S100A6 [12] = target: T3, S100A6 (Homo sapiens, UniProt P06703); experiment: Trp fluorescence titration of AnI with S100A6; type: binding
[13] = system: S100 protein family members (S100A1-S100A13, S100B, S100P, S100Z); experiment: Trp fluorescence screen of AnI against other S100 proteins; type: binding, human; settings: any S100 protein other than S100A11 and S100A6; protein:peptide ratio up to 5:1
How it was run: (§3)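 This screen used a thermostated cell, 295 nm excitation, and emission scanned over 305–400 nm. Concentrated protein in assay buffer was added stepwise to 2 μM AnI, up to 10 μM protein (5:1). For Trp-containing S100A1, A3, A8, A9 and A13, AnI was instead added to 2 μM protein up to 5:1 peptide:protein, and protein-only spectra were subtracted.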

calmodulin [14] = experiment: Trp fluorescence screen of AnI against calmodulin; type: binding; settings: protein:peptide ratio up to 5:1
How it was run: as §3

S100A11 [15] = target: T2, S100A11; experiment: ITC of AnI binding to Ca2+-S100A11
How it was run: (§4)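 VP-ITC in 20 mM Tris, 0.2 mM EDTA, 1 mM TCEP, pH 7.5 with 5 mM calcium. Protein and peptide were co-dialysed with three buffer changes at 4°C. Because of its limited solubility, the AnI peptide was placed in the cell and the S100 protein titrated from the syringe. Runs were done at five temperatures (15–35°C). Integrated injection heats were fitted to a two identical non-interacting sites per dimer model.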

S100A6 [16] = target: T3, S100A6; experiment: ITC of AnI binding to Ca2+-S100A6; settings: different temperatures, relative to free energy of binding
How it was run: as §4

S100A6 [17] = target: T3, S100A6; experiment: Far-UV CD difference spectra, AnI with S100A6; type: binding
S100A6-Y84S = experiment: Far-UV CD difference spectra, AnI with S100A6-Y84S; type: binding, human; settings: 5 mM calcium
How it was run: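 Spectra of 10 μM protein with 50 μM AnI in 5 mM calcium binding buffer were recorded at 250–200 nm. The difference spectrum was complex minus free peptide minus free protein, converted to mean residue ellipticity assuming saturated sites.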

[18] = system: S100A6 variants (Y73F, Y84S, Y73F/Y84S); experiment: Binding affinity of AnI for substituted S100A6 variants; design: species or system human; settings: data not shown
[19] = Trp fluorescence emission of free AnI; type: physicochemical; settings: free AnI in solution, excitation 295 nm, emission 305-400 nm, pH 7.5
[20] = ITC screen and calcium dependence
[21] = slope of ΔHcal vs temperature, ITC at 5 temperatures
[22] = literature, AnII labeled with Prodan in that study, ref [15]
[23] = 5 mM calcium, pH 7.5, excitation 295 nm

T1 sequence (P60903 whole entry): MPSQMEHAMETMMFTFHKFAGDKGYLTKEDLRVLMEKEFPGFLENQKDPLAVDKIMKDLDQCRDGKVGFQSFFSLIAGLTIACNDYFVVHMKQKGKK

Ac-STVHEILSKLSLEGY [AnII]
effect of calcium on ITC binding (S100A10 [1]; 5 mM calcium compared with absence of calcium): very similar to the data obtained in the absence of calcium
binding (S100A10 [1]; [20]): the binding is independent of calcium; also recorded: AnII has been found to bind S100A10
enthalpy of binding (sign/size) (S100A10 [1]; ITC, total enthalpy from both binding sites, entire temperature range): large and negative; also recorded: exothermic
ΔCp,exp (S100A10 [1]; [21]): −2.4±0.3 kJ/(mol·K)
effect of ionic strength on thermodynamics of binding (S100A11 [2]; 100 mM NaCl): did not have any effect on the thermodynamics of binding
enthalpy of binding (sign/size) (S100A11 [2]; ITC): endothermic but small relative to the Gibbs energy of binding
binding (S100A11 [2]; [20]): this binding to S100A11 is also modulated by calcium; also recorded: AnII has been found to bind S100A10 and Ca^2+-S100A11
ΔCp,exp (S100A11 [2]; [21]): −1.1±0.2 kJ/(mol·K)
secondary structure in TFE [3]: far-UV CD spectra characteristic of helices
fractional helicity upon binding (S100A11 [4]): 0.57
coil-to-helix transition upon binding (S100A11 [4]): undergo a coil-to-helix transition upon binding
helicity when bound (S100A10 [5]; compared to AnII bound to S100A11): AnII becomes more helical when bound to S100A10 compared to when it is bound to S100A11
coil-to-helix transition upon binding (S100A10 [5]; far-UV CD, S100A10): undergo a coil-to-helix transition upon binding
molecular mass in solution (oligomeric state) [6]: 1.9 ± 0.16 kDa
binding to the other S100 proteins [7]: bind to only these S100 proteins and not the others
binding (S100A10 [8]): S100A10 binds AnII but not AnI
binding (S100A11 [9]; NMR spectroscopy, ref [16]): AnII can interact with Ca^2+-S100A11
binding (S100A11 [9]; [22]): S100A11 binds AnI but not AnII

melittin: peptide with the ability to bind both S100P and calmodulin
ΔCp (Ca2+-S100P; melittin binding to Ca2+-S100P): −2.5±0.5 kJ/(mol·K)
binding (Ca2+-S100P): has the ability to bind both S100P
binding (calmodulin [10]): has the ability to bind both S100P ([25]) and calmodulin

Ac-AMVSEFLKQAWFIE [AnI]
Kd (S100A11 [11]): 5 ± 1 µM
fluorescence emission maximum wavelength of AnI in presence of Ca2+-S100A11 (S100A11 [11]; [23]): 350 nm
change in Trp emission spectra without calcium (S100A11 [11]; S100A11 in the absence of calcium): very little change in the emission spectra
binding (S100A11 [11]; Trp fluorescence screen, Ca2+-S100A11): AnI has been found to bind Ca^2+-S100A6 and Ca^2+-S100A11
fluorescence emission maximum wavelength of AnI upon addition of Ca2+-S100A6 (S100A6 [12]; [23]): 352 nm
change in Trp fluorescence without calcium (S100A6 [12]; S100A6 in the absence of calcium): No changes in Trp-fluorescence
binding (S100A6 [12]; Trp fluorescence screen, Ca2+-S100A6): AnI has been found to bind Ca^2+-S100A6
change in Trp fluorescence (emission maximum or intensity) in screen [13]: did not show changes in Trp fluorescence
change in Trp fluorescence / binding in screen (calmodulin [14]): did not show changes in Trp fluorescence; also recorded: Neither peptide was found to bind to calmodulin
Kd (S100A11 [15]): 5 ± 2 µM
temperature dependence of dissociation constant (S100A11 [15]; ITC, 15-35°C): does not depend significantly on temperature
enthalpy of binding ΔHcal at 15°C (S100A11 [15]; ITC, 15°C, 5 mM calcium): -0.96 kcal/mol
enthalpy of binding ΔHcal at 35°C (S100A11 [15]; ITC, 35°C, 5 mM calcium): -7.17 kcal/mol
free energy of binding ΔG=−RTln(Kd) (S100A11 [15]; per binding site, from ITC Kd): ≈ 30 kJ/mol; also recorded: ≈ 26 kJ/mol
ΔCp,exp (S100A11 [15]; slope of ΔHcal vs temperature, ITC 15-35°C, 5 mM calcium): −1.3±0.2 kJ/(mol·K)
enthalpy of binding (sign/size) (S100A6 [16]): either negative or positive but small relative to the free energy of binding
secondary structure in TFE [3]: far-UV CD spectra characteristic of helices
fractional helicity upon binding (S100A11 [4]): 0.59
coil-to-helix transition upon binding (S100A11 [4]): undergo a coil-to-helix transition upon binding
far-UV CD difference spectrum (S100A6 [17]; AnI with Ca2+-S100A6 wild type, 10 μM protein, 50 μM AnI, 5 mM calcium): A noted lower elipticity
coil-to-helix transition upon binding (S100A6 [17]; far-UV CD, Ca2+-S100A6): undergo a coil-to-helix transition upon binding
far-UV CD difference spectrum (S100A6-Y84S): the difference spectrum for the Y84S variant has a similar spectrum to that of the wild type
effect of S100A6 substitutions on binding affinity [18]: the substitutions do not have a significant effect on the binding affinity
molecular mass in solution (oligomeric state) [6]: 1.9 ± 0.07 kDa
fluorescence emission maximum wavelength of free AnI [19]: approximately 359 nm
binding to the other S100 proteins [7]: bind to only these S100 proteins and not the others
binding (S100A10 [8]): S100A10 binds AnII but not AnI
binding (S100A11 [9]; [22]): S100A11 binds AnI but not AnII
